# Measurements from PubChem BioAssay AID602216 (Southern Research Specialized Biocontainment Screening …, 2012).
# Records with an inconclusive call do not appear. Activity calls are given as the source filed them.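 The calls were made as follows: active = inhibition of 30% or more at any tested concentration; inactive = the rest, inconclusive results apart.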
# Target: M17 leucyl aminopeptidase (Plasmodium falciparum 3D7)
# Assay: Inhibition of P. falciparum M17 aminopeptidase – biochemical, QFRET, set 2, dose response (AID 602216)
# Details: recombinant PfM17LAP, H-Leu-NHMec fluorogenic cleavage
# Outline: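 System: purified recombinant Plasmodium falciparum M17 leucine aminopeptidase (rPFM17LAP); medium: pH 7.5 buffer containing CoCl2; doses: compound dilution series spanning 100 down to 0.2 µM; schedule: 90 min reaction; measured by: Substrate-cleavage fluorescence; control set: full-reaction wells as high signal, enzyme-free wells as background; repeats: each compound concentration tested in triplicate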
row,Compound,IC50 [nM]
1,CCCCCCCCCC(=O)NO,1920
2,CCOc1ccc(CC(=O)NO)cc1,740
3,CCCCOc1ccc(CCC(=O)NO)cc1,2300
4,CC(C)COc1ccc(CC(=O)NO)cc1,950
5,CCCCOc1ccc(C(=O)NO)cc1,3300
6,O=C(Cc1ccc(Oc2ccccc2)cc1)NO,410
7,Cc1ccc(CC(=O)NO)cc1,980
8,CC(C)(C(=O)NO)c1ccccc1,60300
9,COc1ccc(CCCC(=O)NO)cc1,2850
10,CCCCc1ccc(CC(=O)NO)cc1,380
11,CN(O)C(=O)Cc1ccc(OCc2ccccc2)cc1,20600
12,O=C(Cc1ccc2c(c1)CCCC2)NO,180
13,O=C(NO)c1cccc2ccccc12,9080

# Results, then the compound that gave them:
row,IC50 [nM],Compound
1,18000,CCCCOc1ccc(CC(=O)N(C)O)cc1
2,630,O=C(Cc1ccc(OCc2ccccc2)cc1)NO
3,540,COc1ccc(CC(=O)NO)cc1
4,410,CCCCOc1ccc(CC(=O)NO)cc1
5,33200,CCCCOc1ccc(CNc2c(N(C)O)c(=O)c2=O)cc1

# Same assay, conditions: recombinant PfM17LAP, H-Leu-NHMec fluorogenic cleavage; at 1.56 µM (top of the series)
row,inhibition,Compound
1,inactive,COC(=O)Cc1ccc(OCCN(C)C)cc1

# Same assay, conditions: recombinant PfM17LAP, H-Leu-NHMec fluorogenic cleavage; at 100 µM (top of the series)
row,Compound,inhibition
1,CCCOc1ccc(CC(=O)OC)cc1,inactive
2,CCCCOc1ccc(CC(=O)O)cc1,inactive

# The next lines start with the values.
row,inhibition,Compound
1,inactive,COC(=O)Cc1ccc(OCC(C)C)cc1
2,inactive,CCC(C)Oc1ccc(CC(=O)OC)cc1 (stereo not drawn)
